Measured values from different studies.
Lines come from different studies, so protocols differ. pEC50, pKd, pKi: −log10 of the molar value.
PI4KB: Phosphatidylinositol 4-kinase beta (PI4KB, Homo sapiens, UniProt Q9UBF8)
cah: cah (Neisseria gonorrhoeae, UniProt Q50940)
Grm7: Metabotropic glutamate receptor 7 (Grm7, Rattus norvegicus, UniProt P35400)
CA4: Carbonic anhydrase 4 (CA4, Homo sapiens, UniProt P22748)
SPHK2: Sphingosine kinase 2 (SPHK2, Homo sapiens, UniProt Q9NRA0)
HDAC4: Histone deacetylase 4 (HDAC4, Homo sapiens, UniProt P56524)

`CCC(=O)N1CCC(C(=O)N(C)CC(=O)N2CCN(c3nc(-c4cnc(N)nc4C(F)F)nc(N4CCOCC4)n3)CC2)CC1` has a pKd of less than 4.52 (PI4KB; binding, competition with immobilised ligand).
`FC(F)(F)c1ccc(C(c2c[nH]c3ccccc23)c2c[nH]c3ccccc23)cc1` gave a pKd of 5.52 (Nuclear receptor subfamily 4immunitygroup A member 1 (NR4A1, Homo sapiens, UniProt P22736); binding, SPR).
`C=CC(=O)N1CCC(C(=O)NCC(=O)N2CCN(c3nc(-c4cnc(N)nc4C(F)F)nc(N4CCOCC4)n3)CC2)CC1` gave a pKd of less than 4.52 (PI4KB; binding, competition with immobilised ligand).
With `NS(=O)(=O)c1nnc(NC(=O)CC2CCCC2)s1` the pKi was 7.46 (cah; enzyme activity, inhibitor).
For `NC(=O)c1ccc[n+]([C@@H]2O[C@H](COP(=O)([O-])OP(=O)(O)OC[C@H]3O[C@@H](n4cnc5c(N)ncnc54)[C@H](O)[C@@H]3O)[C@@H](O)[C@H]2O)c1`, the pKd was no less than 5.64 (Inosine-5'-monophosphate dehydrogenase (Cryptosporidium parvum, UniProt Q8T6T2); binding).
`N[C@@H](CCC(=O)O)C(=O)O` gave a pEC50 of 3.59 (Grm7; ion flux, agonist).
The pKi of `NS(=O)(=O)c1nnc(NC(=O)CC2CCC2)s1` is reported as 8.24 (cah; enzyme activity, inhibitor).
The pKd of `Cc1cnc(-c2ccc(-c3ccc(NC(=O)Nc4c(F)cc(F)cc4F)cc3F)c3c2C(=O)NC3)[nH]1` is reported as 8.96 (Mitogen-activated protein kinase kinase kinase kinase 5 (MAP4K5, Homo sapiens, UniProt Q9Y4K4); binding, competition with immobilised ligand).
`C[C@H]1CN(C2COC2)CCN1c1ccc(Nc2cc(-c3ccnc(N4CCn5c(cc6c5CC(C)(C)C6)C4=O)c3CO)cn(C)c2=O)nc1` has a pKi of 6.15 (Solute carrier organic anion transporter family member 1B3 (SLCO1B3, Homo sapiens, UniProt Q9NPD5); transporter uptake, inhibitor; HEK293).
With `Nc1nc(-c2ccc(Cl)c(S(N)(=O)=O)c2)cs1` the pKd was 6.70 (CA4; thermal stability, DSF; pH 7).
For `CC[C@H](NC(=O)[C@H](CS(=O)(=O)CC1CC1)N[C@@H](c1ccc(F)cc1)C(F)(F)F)C(=O)C(=O)NC1CC1`, the pKi was 9.60 (Procathepsin L (CTSL, Homo sapiens, UniProt P07711); enzyme activity, inhibitor, fluorescence; with preincubation).
`Nc1ncnc2c1ncn2[C@@H]1O[C@H](COP(=O)(O)OP(=O)(O)OP(=O)(O)O)[C@@H](O)[C@H]1O` has a pEC50 of roughly 6.05 (P2X purinoceptor 1 (P2RX1, Homo sapiens, UniProt P51575); ion current, agonist, two-electrode voltage clamp; oocytes).
For `CCOC(=O)[C@](CC)(CCCS(=O)(=O)CCOCCOCCNC(=O)OC(C)(C)C)NC(=O)c1ccc(C2CC2)c(Cc2ccc(F)cc2)n1`, the pEC50 was 7.48 (Cannabinoid receptor 2 (Cnr2, Mus musculus, UniProt P47936); cAMP, agonist).
`[H]/N=C(\N)N1CCC[C@H]1c1nc(-c2ccc(OCC=Cc3ccc(C(F)(F)F)cc3)c(C(F)(F)F)c2)no1` has a pKi of 6.98 (SPHK2; enzyme activity, inhibitor).
`CCCC[C@H](NC(=O)[C@H](C)c1c(C)[nH]c2ccc(O)cc12)c1ncc(-c2cc3ccccc3nc2OC)[nH]1` gave a pKi of 5.40 (Alpha-1B adrenergic receptor (Adra1b, Rattus norvegicus, UniProt P15823); cell-free assay).
With `Nc1nnc(S(N)(=O)=O)s1` the pKi was 7.14 (cah; enzyme activity, inhibitor).
For `CCCN(CCCCOCCOCCOCCOCC(=O)N[C@H](C(=O)N1C[C@H](O)C[C@H]1C(=O)NCc1ccc(-c2scnc2C)cc1)C(C)(C)C)C[C@@H](C)NC(=O)c1ccc(-c2noc(C(F)(F)F)n2)cc1`, the DC50 was 4 nM (HDAC4; protein level, degrader).
For `NS(=O)(=O)c1nnc(NC(=O)C2CC2)s1`, the pKi was 7.82 (cah; enzyme activity, inhibitor).
`CCC(=O)N1CCC(C(=O)NCC(=O)N2CCN(c3nc(-c4cnc(N)nc4C(F)F)nc(N4CCOCC4)n3)CC2)CC1` has a pKd of less than 4.52 (PI4KB; binding, competition with immobilised ligand).
The pEC50 of `COC(=O)c1ccc(-n2c(C)cc(C(=O)CSc3ccc(NC(C)=O)cc3)c2C)cc1` is reported as 5.80 (Grm7; calcium signal, positive allosteric modulator).
For `CCCc1ccc(CCc2ccc(-c3noc([C@@H]4CCCN4C(=N)N)n3)cc2C(F)(F)F)cc1`, the pKi was 6.88 (SPHK2; enzyme activity, inhibitor).
With `CCCN(CCCCOCCOCCOCCOCCOCC(=O)N[C@@H](C(=O)N1C[C@@H](O)C[C@@H]1C(=O)NCc1ccc(-c2scnc2C)cc1)C(C)(C)C)C[C@@H](C)NC(=O)c1ccc(-c2noc(C(F)(F)F)n2)cc1` the DC50 was greater than 10000 nM (HDAC4; protein level, degrader).
For `NS(=O)(=O)c1cc(C2(O)CSC3=NCCN32)ccc1Cl` (centres unmarked), the pKd was 7.40 (CA4; thermal stability, DSF; pH 7).
